Assay results from ChEMBL document CHEMBL4402603, “Structure-Activity Relationship of SPOP Inhibitors against Kidney Cancer” (J Med Chem, 2020).
Calls of active or inactive are those of the source. The rule behind the calls is not given here.

Legend:
[1] = molecular target: Speckle-type POZ protein/PTEN (Homo sapiens) (UniProt P60484+O43791); test: Inhibition of SPOP/PTEN interaction in human HEK293T cells assessed as reduction in SPOP level incubated for 12 hr by co-immunoprecipitation based Western blot analysis
Chain of Speckle-type POZ protein/PTEN (Homo sapiens) (O43791 whole entry, looked up): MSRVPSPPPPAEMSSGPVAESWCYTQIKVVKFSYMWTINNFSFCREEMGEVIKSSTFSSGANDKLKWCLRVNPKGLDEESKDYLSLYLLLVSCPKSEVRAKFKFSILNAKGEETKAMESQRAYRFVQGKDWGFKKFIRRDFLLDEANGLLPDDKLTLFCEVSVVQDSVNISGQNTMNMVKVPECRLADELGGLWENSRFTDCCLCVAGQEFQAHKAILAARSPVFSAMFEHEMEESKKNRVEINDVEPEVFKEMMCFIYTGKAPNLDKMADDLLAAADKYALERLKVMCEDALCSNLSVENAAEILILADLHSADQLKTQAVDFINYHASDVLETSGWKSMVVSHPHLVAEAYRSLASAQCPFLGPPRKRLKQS
Chain of Speckle-type POZ protein/PTEN (Homo sapiens) (P60484 whole entry, looked up): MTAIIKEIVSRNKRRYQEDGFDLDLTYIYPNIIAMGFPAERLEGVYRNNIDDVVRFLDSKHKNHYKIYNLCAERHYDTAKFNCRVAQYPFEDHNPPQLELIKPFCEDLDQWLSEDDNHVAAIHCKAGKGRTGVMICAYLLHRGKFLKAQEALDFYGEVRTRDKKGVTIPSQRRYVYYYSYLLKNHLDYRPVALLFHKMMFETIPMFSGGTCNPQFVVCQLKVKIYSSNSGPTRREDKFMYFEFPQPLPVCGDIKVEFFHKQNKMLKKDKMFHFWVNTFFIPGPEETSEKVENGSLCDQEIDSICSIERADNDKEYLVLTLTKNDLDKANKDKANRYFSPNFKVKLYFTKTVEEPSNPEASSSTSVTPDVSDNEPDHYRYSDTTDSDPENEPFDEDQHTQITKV

[2] = molecular target: Speckle-type POZ protein (Homo sapiens) (UniProt O43791); test: Inhibition of SPOP signalling in human OS-RC2 cells assessed as reduction in AKT phosphorylation at 0.5 to 15 uM incubated for 12 hrs by Western blot analysis; assay type: cell-based
Chain of Speckle-type POZ protein (Homo sapiens) (O43791 whole entry, the tested form may be a part): as the sequence (O43791 whole entry, looked up) above
How it was run: (§1)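 Cells exposed 12 hr to inhibitor at graded concentrations, RIPA lysates normalized by BCA. 12% SDS-PAGE, nitrocellulose transfer, milk block, primary antibody at 4 °C overnight, HRP secondary, ECL. GAPDH loading control.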

[3] = tested on: A549; test: Cytotoxicity against human A549 cells assessed as reduction in cell viability incubated for 72 hrs by MTT assay; assay type: cell-based; details: A549, 72 h
How it was run: (§2)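 Cells maintained in DMEM/10% FBS at 37 °C, 5% CO2. Cell proliferation quantified by MTT after 72 hr compound exposure, A490 read. Untreated cells = 100%. Mean ± SD, n = 3.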

[4] = molecular target: Speckle-type POZ protein (Homo sapiens) (UniProt O43791); test: Inhibition of SPOP signalling in human A498 cells assessed as reduction in AKT phosphorylation at 0.5 to 10 uM incubated for 12 hrs by Western blot analysis; assay type: cell-based
How it was run: as §1

[5] = molecular target: Speckle-type POZ protein (Homo sapiens) (UniProt O43791); test: Inhibition of SPOP signalling in human A498 cells assessed as accumulation of PTEN incubated for 12 hrs by Western blot analysis; assay type: cell-based
How it was run: (§3)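 Cells treated with SPOP inhibitor at different concentrations for 12 hr, lysed in RIPA, protein by BCA. Samples run on 12% SDS-PAGE, blotted to nitrocellulose, primary antibody overnight at 4 °C, HRP secondary, ECL detection. GAPDH loading control. Triplicate experiments.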

[6] = molecular target: Speckle-type POZ protein (Homo sapiens) (UniProt O43791); test: Inhibition of SPOP signalling in human OS-RC2 cells assessed as effect of DUSP7 mRNA expression at 1 to 10 uM incubated for 12 hrs by qRT-PCR analysis; assay type: cell-based
[7] = molecular target: Speckle-type POZ protein (Homo sapiens) (UniProt O43791); test: Inhibition of SPOP in HEK293T cells assessed as reduction in cell viability incubated for 72 hrs by MTT assay; assay type: cell-based
[8] = molecular target: Speckle-type POZ protein (Homo sapiens) (UniProt O43791); test: Inhibition of SPOP signalling in human OS-RC2 cells assessed as effect on total ERK level at 0.5 to 15 uM incubated for 12 hrs by Western blot analysis; assay type: cell-based
How it was run: as §1

[9] = molecular target: Speckle-type POZ protein (Homo sapiens) (UniProt O43791); test: Binding affinity to recombinant N-terminal GST/His-tagged MATH binding domain SPOP (unknown origin) expressed in Escherichia coli BL21 (DE3) assessed as change in melting temperature at 20 fold compound incubated for 15 mins by nano differential scanning fluorimetry (reference value: -3.8 degreeC)
[10] = tested on: U-251; test: Cytotoxicity against human U251 cells assessed as reduction in cell viability incubated for 72 hrs by MTT assay; assay type: cell-based; details: U-251, 72 h
How it was run: as §2

[11] = molecular target: Speckle-type POZ protein (Homo sapiens) (UniProt O43791); test: Inhibition of SPOP signalling in human OS-RC2 cells assessed as reduction in ERK phosphorylation at 0.5 to 15 uM incubated for 12 hrs by Western blot analysis; assay type: cell-based
How it was run: as §1

[12] = tested on: OS-RC-2; test: Antiproliferative activity against human OS-RC2 cells assessed as reduction in cell viability at 30 uM incubated for 72 hrs by MTT assay relative to control; assay type: functional; details: OS-RC-2, 72 h
How it was run: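 MTT read-out. Cells seeded at 1,000-2,200/well, grown 12 hr at 37 °C, then compound added for 72 hr. MTT for 4 hr, formazan dissolved in DMSO, absorbance at 490 nm. Untreated-cell OD taken as 100% proliferation; inhibition reported at 30 μM.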

[13] = molecular target: Speckle-type POZ protein (Homo sapiens) (UniProt O43791); test: Binding affinity to recombinant N-terminal GST/His-tagged SPOP (unknown origin) (23 to 337 residues) expressed in Escherichia coli BL21 (DE3) assessed as change in melting temperature at 1 fold compound incubated for 15 mins by nano differential scanning fluorimetry (reference value: -1.9 degreeC)
[14] = molecular target: Speckle-type POZ protein (Homo sapiens) (UniProt O43791); test: Inhibition of SPOP signalling in human OS-RC2 cells assessed as accumulation of PTEN incubated for 12 hrs by Western blot analysis; assay type: cell-based
How it was run: as §3

[15] = tested on: A498; test: Inhibition of colony formation in human A498 cells at 1 to 5 uM incubated for 12 days by crystal violet dye based assay; assay type: functional, cell-based
How it was run: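 Cells seeded at 1,000/well, grown 12 days at 37 °C, 5% CO2, medium renewed every 3 days. Fixed with 10% acetic acid/10% methanol for 15 min, stained with 1% crystal violet for 10 min.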

inhibition [1]: Dose-dependent effect | inhibition [2]: Active | inhibition [4]: Active | inhibition [5]: Dose-dependent effect | inhibition [6]: inactive | inhibition [8]: inactive | ΔTm [9]: 3.5 °C | inhibition [11]: Active | ΔTm [13]: 2.1 °C | inhibition [14]: Dose-dependent effect
SMILES: Cc1cccn2c(=O)c3cc(C(=O)NCCN4CCN(C)CC4)c(=N)n(CCc4cccs4)c3nc12
IC50 [3]: 16.2 µM | inhibition [7]: Active | IC50 [10]: 10.2 µM | inhibition at 30 µM [12]: 90% | inhibition [15]: Active
